# According to ChEMBL document CHEMBL1137333, “Synthesis, radiosynthesis, and biological evaluation of carbon-11 labeled 2beta-carbomethoxy-3beta-(3'-((Z)-2-haloethenyl)phenyl)nortropanes: candidate radioligands for in vivo imaging of the serotonin transporter with positron emission tomography” (J Med Chem, 2006):
# Legend:
# Cynomolgus monkey [1] = assay: Uptake in anesthetized cynomolgus monkey cerebellum after 15.5 mins; format: ADME, organism-based, Macaca mulatta; details: rhesus monkey, in vivo
# In short: (§1)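 Baseline microPET (Concorde P4) regional brain time-activity curves in anesthetized cynomolgus monkey following injection of the [11C]-labelled tracer, with radioactivity followed over the scan.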
# Cynomolgus monkey [2] = assay: Ratio of uptake in caudate to cerebellum of anesthetized cynomolgus monkey after 105 mins; format: ADME, organism-based; details: in vivo, 1.75 h
# In short: (§2)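 Baseline microPET (Concorde P4) in anesthetized cynomolgus monkey after injection of the [11C]-labelled tracer. Regional time-activity curves were taken, and each region's uptake was divided by cerebellum uptake (low-SERT reference) at 65, 85 and 105 min postinjection.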
# Cynomolgus monkey [3] = assay: Uptake in anesthetized cynomolgus monkey cerebellum after 0.5 mins; format: ADME, organism-based; details: in vivo; in short: as §1
# Cynomolgus monkey [4] = assay: Uptake in anesthetized cynomolgus monkey frontal after 0.5 mins; format: ADME, organism-based, Frontal cortex; details: in vivo; in short: as §1
# Cynomolgus monkey [5] = assay: Ratio of uptake in putamen to cerebellum of anesthetized cynomolgus monkey after 85 mins; format: ADME, organism-based; details: in vivo; in short: as §2
# Cynomolgus monkey [6] = assay: Uptake in anesthetized cynomolgus monkey medulla after 22.5 mins; format: ADME, organism-based, Medulla of organ; details: in vivo, 0.375 h
# In short: (§3)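 Baseline microPET scan (P4 scanner) of anesthetized cynomolgus monkeys after injection of the carbon-11 labelled nortropane tracer. Two baseline studies were run per tracer. Radioactivity was followed over time in regional brain time-activity curves.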
# Cynomolgus monkey [7] = assay: Uptake in anesthetized cynomolgus monkey putamen after 9.5 mins; format: ADME, organism-based; details: in vivo
# In short: (§4)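 Baseline microPET (Concorde P4) scan in anesthetized cynomolgus monkeys after injection of the carbon-11 labeled tracer, with no chase drug. Regional brain time-activity curves were followed over the scan. Tracer radiochemical purity and specific activity were determined by analytical HPLC at the time of injection.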
# Cynomolgus monkey [8] = assay: Uptake in anesthetized cynomolgus monkey midbrain after 0.5 mins; format: ADME, organism-based; details: in vivo; in short: as §3
# Cynomolgus monkey [9] = assay: Uptake in anesthetized cynomolgus monkey pons after 75.0 mins; format: ADME, organism-based; details: in vivo, 1.25 h; in short: as §4
# Cynomolgus monkey [10] = assay: Uptake in anesthetized cynomolgus monkey putamen after 35.0 mins; format: ADME, organism-based; details: in vivo; in short: as §4
# Cynomolgus monkey [11] = assay: Uptake in anesthetized cynomolgus monkey occipital after 22.5 mins; format: ADME, organism-based, Occipital cortex; details: in vivo, 0.375 h; in short: as §3
# Cynomolgus monkey [12] = assay: Ratio of uptake in medulla to cerebellum of anesthetized cynomolgus monkey after 65 mins; format: ADME, organism-based; details: in vivo; in short: as §2
# Cynomolgus monkey [13] = assay: Uptake in anesthetized cynomolgus monkey frontal after 9.5 mins; format: ADME, organism-based, Frontal cortex; details: in vivo; in short: as §3
# Cynomolgus monkey [14] = assay: Uptake in anesthetized cynomolgus monkey putamen after 27.5 mins; format: ADME, organism-based; details: in vivo; in short: as §4
# Cynomolgus monkey [15] = assay: Ratio of uptake in putamen to cerebellum of anesthetized cynomolgus monkey after 65 mins; format: ADME, organism-based; details: in vivo; in short: as §2
# Cynomolgus monkey [16] = assay: Ratio of uptake in caudate to cerebellum of anesthetized cynomolgus monkey after 65 mins; format: ADME, organism-based; details: in vivo; in short: as §2
# Cynomolgus monkey [17] = assay: Ratio of uptake in midbrain to cerebellum of anesthetized cynomolgus monkey after 105 mins; format: ADME, organism-based; details: in vivo, 1.75 h; in short: as §2
# Cynomolgus monkey [18] = assay: Uptake in anesthetized cynomolgus monkey cerebellum after 1.5 mins; format: ADME, organism-based; details: in vivo, 0.025 h; in short: as §1
# Cynomolgus monkey [19] = assay: Uptake in anesthetized cynomolgus monkey cerebellum after 35.0 mins; format: ADME, organism-based, Macaca mulatta; details: rhesus monkey, in vivo; in short: as §1
# Cynomolgus monkey [20] = assay: Uptake in anesthetized cynomolgus monkey putamen after 75.0 mins; format: ADME, organism-based; details: in vivo, 1.25 h; in short: as §4
# Cynomolgus monkey [21] = assay: Uptake in anesthetized cynomolgus monkey medulla after 0.5 mins; format: ADME, organism-based, Medulla of organ; details: in vivo; in short: as §3
# Cynomolgus monkey [22] = assay: Uptake in anesthetized cynomolgus monkey medulla after 105.0 mins; format: ADME, organism-based, Medulla of organ; details: in vivo, 1.75 h; in short: as §3
# Cynomolgus monkey [23] = assay: Uptake in anesthetized cynomolgus monkey midbrain after 95.0 mins; format: ADME, organism-based; details: in vivo; in short: as §3
# Cynomolgus monkey [24] = assay: Uptake in anesthetized cynomolgus monkey frontal after 4.5 mins; format: ADME, organism-based, Frontal cortex; details: in vivo, 0.075 h; in short: as §3
# Cynomolgus monkey [25] = assay: Uptake in anesthetized cynomolgus monkey pons after 3.5 mins; format: ADME, organism-based; details: in vivo; in short: as §4
# Cynomolgus monkey [26] = assay: Ratio of uptake in medulla to cerebellum of anesthetized cynomolgus monkey after 85 mins; format: ADME, organism-based; details: in vivo; in short: as §2
# Cynomolgus monkey [27] = assay: Uptake in anesthetized cynomolgus monkey medulla after 55.0 mins; format: ADME, organism-based, Medulla of organ; details: in vivo; in short: as §3
# Cynomolgus monkey [28] = assay: Uptake in anesthetized cynomolgus monkey frontal after 3.5 mins; format: ADME, organism-based, Frontal cortex; details: in vivo; in short: as §3
# Cynomolgus monkey [29] = assay: Uptake in anesthetized cynomolgus monkey caudate after 9.5 mins; format: ADME, organism-based, Caudate nucleus; details: in vivo; in short: as §1
# Cynomolgus monkey [30] = assay: Uptake in anesthetized cynomolgus monkey putamen after 65.0 mins; format: ADME, organism-based; details: in vivo; in short: as §4
# Cynomolgus monkey [31] = assay: Uptake in anesthetized cynomolgus monkey frontal after 75.0 mins; format: ADME, organism-based, Frontal cortex; details: in vivo, 1.25 h; in short: as §3
# Cynomolgus monkey [32] = assay: Uptake in anesthetized cynomolgus monkey cerebellum after 3.5 mins; format: ADME, organism-based; details: in vivo; in short: as §1
# Cynomolgus monkey [33] = assay: Uptake in anesthetized cynomolgus monkey thalamus after 115.0 mins; format: ADME, organism-based; details: in vivo; in short: as §4
# Cynomolgus monkey [34] = assay: Ratio of uptake in putamen to cerebellum of anesthetized cynomolgus monkey after 105 mins; format: ADME, organism-based; details: in vivo, 1.75 h; in short: as §2
# Cynomolgus monkey [35] = assay: Uptake in anesthetized cynomolgus monkey medulla after 2.5 mins; format: ADME, organism-based, Medulla of organ; details: in vivo; in short: as §3
# Cynomolgus monkey [36] = assay: Uptake in anesthetized cynomolgus monkey thalamus after 65.0 mins; format: ADME, organism-based; details: in vivo; in short: as §4
# Cynomolgus monkey [37] = assay: Uptake in anesthetized cynomolgus monkey occipital after 12.5 mins; format: ADME, organism-based, Macaca mulatta, Occipital cortex; details: rhesus monkey, in vivo; in short: as §3
# Cynomolgus monkey [38] = assay: Uptake in anesthetized cynomolgus monkey frontal after 105.0 mins; format: ADME, organism-based, Frontal cortex; details: in vivo, 1.75 h; in short: as §3
# Cynomolgus monkey [39] = assay: Ratio of uptake in thalamus to cerebellum of anesthetized cynomolgus monkey after 105 mins; format: ADME, organism-based; details: in vivo, 1.75 h; in short: as §2
# Cynomolgus monkey [40] = assay: Uptake in anesthetized cynomolgus monkey pons after 0.5 mins; format: ADME, organism-based; details: in vivo; in short: as §3
# Cynomolgus monkey [41] = assay: Uptake in anesthetized cynomolgus monkey pons after 9.5 mins; format: ADME, organism-based; details: in vivo
# In short: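 Carbon-11 labelled tracer injected into anesthetized cynomolgus monkeys under baseline conditions. Regional brain radioactivity was followed by microPET (Concorde microPET P4) and expressed as time-activity curves for the brain regions. Two baseline studies were run per tracer. Tracer radiochemical purity and specific activity were determined by analytical HPLC at the time of injection.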
# Cynomolgus monkey [42] = assay: Uptake in anesthetized cynomolgus monkey midbrain after 115.0 mins; format: ADME, organism-based; details: in vivo; in short: as §3
# Cynomolgus monkey [43] = assay: Uptake in anesthetized cynomolgus monkey midbrain after 6.5 mins; format: ADME, organism-based; details: in vivo; in short: as §3
# Cynomolgus monkey [44] = assay: Ratio of uptake in pons to cerebellum of anesthetized cynomolgus monkey after 65 mins; format: ADME, organism-based; details: in vivo; in short: as §2
# Cynomolgus monkey [45] = assay: Uptake in anesthetized cynomolgus monkey medulla after 27.5 mins; format: ADME, organism-based, Medulla of organ; details: in vivo; in short: as §3
# Cynomolgus monkey [46] = assay: Uptake in anesthetized cynomolgus monkey occipital after 0.5 mins; format: ADME, organism-based, Occipital cortex; details: in vivo; in short: as §3
# Cynomolgus monkey [47] = assay: Uptake in anesthetized cynomolgus monkey occipital after 4.5 mins; format: ADME, organism-based, Occipital cortex; details: in vivo, 0.075 h; in short: as §3
# Cynomolgus monkey [48] = assay: Uptake in anesthetized cynomolgus monkey pons after 95.0 mins; format: ADME, organism-based; details: in vivo; in short: as §4
# Cynomolgus monkey [49] = assay: Uptake in anesthetized cynomolgus monkey medulla after 45.0 mins; format: ADME, organism-based, Medulla of organ; details: in vivo, 0.75 h; in short: as §3
# Cynomolgus monkey [50] = assay: Ratio of uptake in thalamus to cerebellum of anesthetized cynomolgus monkey after 85 mins; format: ADME, organism-based; details: in vivo; in short: as §2
# Cynomolgus monkey [51] = assay: Uptake in anesthetized cynomolgus monkey medulla after 4.5 mins; format: ADME, organism-based, Medulla of organ; details: in vivo, 0.075 h; in short: as §3
# Cynomolgus monkey [52] = assay: Uptake in anesthetized cynomolgus monkey midbrain after 45.0 mins; format: ADME, organism-based; details: in vivo, 0.75 h; in short: as §3
# Cynomolgus monkey [53] = assay: Uptake in anesthetized cynomolgus monkey putamen after 3.5 mins; format: ADME, organism-based; details: in vivo; in short: as §4
# Cynomolgus monkey [54] = assay: Uptake in anesthetized cynomolgus monkey medulla after 9.5 mins; format: ADME, organism-based, Medulla of organ; details: in vivo; in short: as §3
# Cynomolgus monkey [55] = assay: Uptake in anesthetized cynomolgus monkey thalamus after 18.5 mins; format: ADME, organism-based; details: in vivo; in short: as §4
structure (smiles),measurement,setting,value
[11CH3]OC(=O)[C@@H]1C2CCC(C[C@@H]1c1cccc(/C=C/I)c1)N2 (stereo not given in full),Drug uptake,Cynomolgus monkey [1],5.73
same,Ratio,Cynomolgus monkey [2],1.7
same,Drug uptake,Cynomolgus monkey [3],0.01
same,Drug uptake,Cynomolgus monkey [4],0.01
same,Ratio,Cynomolgus monkey [5],1.8
same,Drug uptake,Cynomolgus monkey [6],6.95
same,Drug uptake,Cynomolgus monkey [7],5.39
same,Drug uptake,Cynomolgus monkey [8],0.01
same,Drug uptake,Cynomolgus monkey [9],5.92
same,Drug uptake,Cynomolgus monkey [10],7.2
same,Drug uptake,Cynomolgus monkey [11],5.01
same,Ratio,Cynomolgus monkey [12],1.6
same,Drug uptake,Cynomolgus monkey [13],3.33
same,Drug uptake,Cynomolgus monkey [14],6.94
same,Ratio,Cynomolgus monkey [15],1.6
same,Ratio,Cynomolgus monkey [16],1.3
same,Ratio,Cynomolgus monkey [17],2.4
same,Drug uptake,Cynomolgus monkey [18],0.38
same,Drug uptake,Cynomolgus monkey [19],5.42
same,Drug uptake,Cynomolgus monkey [20],6.92
same,Drug uptake,Cynomolgus monkey [21],0.02
same,Drug uptake,Cynomolgus monkey [22],6.25
same,Drug uptake,Cynomolgus monkey [23],7.11
same,Drug uptake,Cynomolgus monkey [24],1.91
same,Drug uptake,Cynomolgus monkey [25],1.79
same,Ratio,Cynomolgus monkey [26],1.8
same,Drug uptake,Cynomolgus monkey [27],7.26
same,Drug uptake,Cynomolgus monkey [28],1.21
same,Drug uptake,Cynomolgus monkey [29],4.12
same,Drug uptake,Cynomolgus monkey [30],7.06
same,Drug uptake,Cynomolgus monkey [31],3.73
same,Drug uptake,Cynomolgus monkey [32],2.19
same,Drug uptake,Cynomolgus monkey [33],6.16
same,Ratio,Cynomolgus monkey [34],2.1
same,Drug uptake,Cynomolgus monkey [35],1.4
same,Drug uptake,Cynomolgus monkey [36],6.9
same,Drug uptake,Cynomolgus monkey [37],4.52
same,Drug uptake,Cynomolgus monkey [38],3.42
same,Ratio,Cynomolgus monkey [39],2.1
same,Drug uptake,Cynomolgus monkey [40],0.01
same,Drug uptake,Cynomolgus monkey [41],4.69
same,Drug uptake,Cynomolgus monkey [42],7.23
same,Drug uptake,Cynomolgus monkey [43],4.97
same,Ratio,Cynomolgus monkey [44],1.4
same,Drug uptake,Cynomolgus monkey [45],7.04
same,Drug uptake,Cynomolgus monkey [46],0.01
same,Drug uptake,Cynomolgus monkey [47],2.44
same,Drug uptake,Cynomolgus monkey [48],5.84
same,Drug uptake,Cynomolgus monkey [49],7.21
same,Ratio,Cynomolgus monkey [50],1.8
same,Drug uptake,Cynomolgus monkey [51],3.9
same,Drug uptake,Cynomolgus monkey [52],7.66
same,Drug uptake,Cynomolgus monkey [53],2.12
same,Drug uptake,Cynomolgus monkey [54],6.22
same,Drug uptake,Cynomolgus monkey [55],6.41
